Data from ChEMBL document CHEMBL1137430, “Incorporation of an intramolecular hydrogen-bonding motif in the side chain of 4-aminoquinolines enhances activity against drug-resistant P. falciparum” (J Med Chem, 2006).

What was measured:
[1] = system: Plasmodium falciparum; test: Antimalarial activity against multidrug-resistant Plasmodium falciparum W2; assay type: functional, organism-based
In short: (§1)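 P. falciparum blood-stage cultures at 37 °C under 5% CO2, 5% O2. Samples taken 72 h after drug addition, fixed in 2% paraformaldehyde about 1 h, then stained with 50 nM YOYO-1 in PBS for 24 h in the dark at 4 °C. Percent parasitized RBCs read by flow cytometry against no-drug cultures. Doses 0.1–200 nM in triplicate. IC50 from a variable-slope sigmoidal fit.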

[2] = system: Plasmodium falciparum; test: Antimalarial activity against chloroquine-sensitive Plasmodium falciparum 3D7; assay type: functional, organism-based; in short: as §1

SMILES | IC50 [1] [nM] | IC50 [2] [nM]
CCCN(CCCCNc1ccnc2cc(Cl)ccc12)Cc1cccs1 | 22 | 7.2
CCCN(CCCNc1ccnc2cc(Cl)ccc12)Cc1ccccc1O | 1.8 | 0.65
CCCN(CCCCNc1ccnc2cc(Cl)ccc12)Cc1ccc(Cl)o1 | 6 | 4.3
CCCN(CCCCNc1ccnc2cc(Cl)ccc12)Cc1cc(F)ccc1OC | 4.9 | 1.9
CCCN(CCCNc1ccnc2cc(C)ccc12)Cc1cc([N+](=O)[O-])ccc1O | 126 | 38.8
CCCN(CCCNc1ccnc2cc(Cl)ccc12)Cc1cccc(F)c1O | 2.6 | 0.98
CCCN(CCCCNc1ccnc2cc(Cl)ccc12)Cc1cccc2c1OCO2 | 23 | 4.2
CCCN(CCCNc1ccnc2cc(Cl)ccc12)Cc1cc(F)ccc1OC |  | 5.2
CCCN(CCCCNc1ccnc2cc(Cl)ccc12)Cc1c(F)cccc1OC | 11.2 | 10
CCCN(CCCCNc1ccnc2cc(Cl)ccc12)Cc1cccc(F)c1O | 4.6 | 1.4
CCCN(CCCCNc1ccnc2cc(Cl)ccc12)Cc1cccc(OC)c1O | 4.3 | 1
CCCN(CCCCNc1ccnc2cc(Cl)ccc12)Cc1cc(OC)ccc1O | 27.5 | 6.8
CCCN(CCCCNc1ccnc2cc(Cl)ccc12)Cc1ccco1 | 4 | 3.1
CCCN(CCCNc1ccnc2cc(Cl)ccc12)Cc1ccco1 | 33 | 12.2
CCCN(CCCCNc1ccnc2cc(Cl)ccc12)Cc1cc(O)ccc1O | 8.9 | 2.2
CCCN(CCCNc1ccnc2cc(Cl)ccc12)Cc1cc(O)ccc1O | 22.5 | 2.9
CCCN(CCCCNc1ccnc2cc(Cl)ccc12)Cc1ccc(C)o1 | 30.2 | 7.4
CCCN(CCCNc1ccnc2cc(Cl)ccc12)Cc1cccs1 | 140 | 32.1
CCCN(CCCCNc1ccnc2cc(Cl)ccc12)Cc1ccccc1O | 20 | 7
CCCN(CCCCNc1ccnc2cc(Cl)ccc12)Cc1cc(OC(F)(F)F)ccc1O | 5.9 | 2.4
